Measurements taken from ChEMBL document CHEMBL1125338, “Synthesis, chemical, and biological properties of vinylogous hydroxamic acids: dual inhibitors of 5-lipoxygenase and IL-1 biosynthesis” (J Med Chem, 1992).

Tests used:
[1] = target: T1, Polyunsaturated fatty acid 5-lipoxygenase (Rattus norvegicus, UniProt P12527); assay: inhibitory activity against 5-lipoxygenase in rat basophilic leukemia cell line.; type: cell-based, RBL-1
T1 sequence (P12527 whole entry): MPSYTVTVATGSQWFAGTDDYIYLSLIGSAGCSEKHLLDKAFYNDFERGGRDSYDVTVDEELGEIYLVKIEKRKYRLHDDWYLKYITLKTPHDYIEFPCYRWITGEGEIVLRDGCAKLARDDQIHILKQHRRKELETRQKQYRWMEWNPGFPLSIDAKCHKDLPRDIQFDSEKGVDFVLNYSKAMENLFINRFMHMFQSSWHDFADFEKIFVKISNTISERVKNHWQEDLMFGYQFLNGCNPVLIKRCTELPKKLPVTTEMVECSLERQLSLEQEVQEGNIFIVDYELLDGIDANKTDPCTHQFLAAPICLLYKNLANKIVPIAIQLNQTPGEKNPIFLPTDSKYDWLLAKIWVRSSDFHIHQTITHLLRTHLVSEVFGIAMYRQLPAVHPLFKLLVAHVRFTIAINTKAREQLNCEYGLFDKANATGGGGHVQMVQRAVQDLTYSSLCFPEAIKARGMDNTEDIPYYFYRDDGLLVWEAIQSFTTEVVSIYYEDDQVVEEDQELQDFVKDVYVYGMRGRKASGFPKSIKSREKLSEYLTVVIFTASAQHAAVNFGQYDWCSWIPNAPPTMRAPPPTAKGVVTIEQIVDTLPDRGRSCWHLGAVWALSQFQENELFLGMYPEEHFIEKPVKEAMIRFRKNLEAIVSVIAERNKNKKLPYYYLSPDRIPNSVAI

[2] = Inhibition of IL-1 beta biosynthesis in human monocytes; type: functional, cell-based
Outline: (§1)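 Human blood monocytes were isolated by ficoll-hypaque then elutriation and plated at 2×10^6 cells/mL in RPMI 1640 + 5% FBS. Compound in DMSO was added at 10, 3, 1, 0.3 and 0.1 μM for 1 h. Cells were then stimulated with Salmonella typhimurium LPS for about 20 h. Supernatant IL-1 was measured by ELISA and viability by MTT.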

[3] = target: Interleukin-1 beta (Homo sapiens) (UniProt P01584); assay: Compound was evaluated for the inhibition of IL-1 beta release by human monocytes.
Crotalus adamanteus [4] = assay: Compound was evaluated for the inhibition of PLA2.; type: functional
[5] = target: T2, Polyunsaturated fatty acid 5-lipoxygenase (Rattus norvegicus) (UniProt P12527)
T2 sequence (whole entry): T1 sequence (P12527 whole entry)

Crotalus adamanteus [6] = assay: Compound was evaluated for the inhibition of, PLA2.; type: functional
[7] = target: T2, Polyunsaturated fatty acid 5-lipoxygenase (Rattus norvegicus); remark: listed apart in the source
[8] = target: Cyclooxygenase (Bos taurus) (UniProt O62664+O62698)
Homo sapiens [9] = species on record: Homo sapiens; assay: Compound was evaluated for the inhibition of, IL1-beta biosynthesis.; type: functional; outline: as §1
[10] = target: T2, Polyunsaturated fatty acid 5-lipoxygenase (Rattus norvegicus); assay: Compound was evaluated for the inhibition of 5-LO (lipoxygenase); type: functional
Outline: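 Enzyme source was a 1000g supernatant of homogenized RBL-1 cells, dosed to give 3300–3800 dpm net 5-HETE (9–20 μg cell protein/assay). Compound in 5% DMSO/0.2 M Tris pH 8.5 was preincubated with enzyme for 5 min at 37 °C in pH 7.0 phosphate buffer (EDTA, gelatin, glutathione, CaCl2, indomethacin). Then 0.042 mM [14C]arachidonic acid (final) was added, 2 min. Duplicates; IC50 by linear regression over three concentrations.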

Crotalus adamanteus [11] = assay: Compound was evaluated for the inhibition of,PLA2.; type: functional
Homo sapiens [12] = species on record: Homo sapiens; assay: Compound was evaluated for the inhibition of,IL-1beta biosynthesis.; type: functional; outline: as §1

Chain of Interleukin-1 beta (Homo sapiens) (P01584 whole entry, looked up): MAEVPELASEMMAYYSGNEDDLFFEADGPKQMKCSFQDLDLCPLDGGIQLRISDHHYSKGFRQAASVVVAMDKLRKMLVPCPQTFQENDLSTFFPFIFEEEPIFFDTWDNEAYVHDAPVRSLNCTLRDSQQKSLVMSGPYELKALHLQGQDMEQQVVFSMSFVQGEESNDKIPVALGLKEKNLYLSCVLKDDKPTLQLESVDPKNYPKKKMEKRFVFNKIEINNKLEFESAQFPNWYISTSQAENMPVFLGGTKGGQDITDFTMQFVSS

Structure (SMILES)	IC50 [1] [µM]	IC50 [2] [µM]	other results
CCc1c(N(O)/C=C\C(=O)c2ccc3ccccc3c2)ccc2ccccc12	0.75	–	–
COC(=O)/C=C\N(O)Cc1ccc(OCc2ccccc2)cc1	4.8	–	–
CN(O)/C=C\C(=O)c1ccc(-c2ccccc2)cc1	–	> 10	–
CC(C)(C)/C(O)=C/C=N/OCc1ccccc1	> 25	–	–
CC(=O)ON(C)/C=C\C(=O)c1ccc(-c2ccccc2)cc1	> 25	–	–
O=C(/C=C\N(O)Cc1ccc(-c2ccccc2)cc1)c1ccco1	3.1	–	–
O=C(/C=C\N(O)Cc1ccccc1)c1c(Cl)cccc1Cl	1.7	> 10	–
COc1ccc2c(c1)c(CC(=O)O)c(C)n2C(=O)c1ccc(Cl)cc1	–	–	ID50 [3]: > 30 µM; ID50 (Crotalus adamanteus [4]): > 1000 µM; ID50 [5]: > 25 µM
CC(=O)ON(C)/C=C\C(=O)c1ccc([N+](=O)[O-])cc1	> 25	–	–
CC(=O)ON(/C=C\C(=O)c1ccc(Cl)cc1)Cc1ccccc1	> 25	> 10	–
O=C1CCN(c2ccccc2)N1 [PHENIDONE]	–	–	ID50 (Crotalus adamanteus [6]): > 1000 µM; ID50 [7]: 0.48 µM; ID50 [8]: 6.9 µM; ID50 (Homo sapiens [9]): >30 µM
CC(=O)ON(/C=C\C(=O)c1ccc(-c2ccccc2)cc1)Cc1ccccc1	> 25	> 10	–
O=C(/C=C\N(O)Cc1ccc(-c2ccccc2)cc1)c1ccc(F)cc1	3	5.2	–
O=C(/C=C\N(O)Cc1ccccc1)c1ccc(Cl)cc1	1.5	2.1	ID50 [10]: 1.5 µM; ID50 [3]: 2.1 µM; ID50 (Crotalus adamanteus [4]): > 1000 µM; ID50 [8]: > 750 µM
CN(O)/C=C\C(=O)c1ccc(OCc2ccccc2)cc1 [listing 1 of 2 here]	1.9	–	–
O=C(/C=C\N(O)Cc1ccc(Oc2ccccc2)cc1)C1CC1	1.4	> 10	–
CN(O)/C=C\C(=O)c1ccc([N+](=O)[O-])cc1	1.5	> 10	–
O=C(/C=C\N(O)Cc1ccc(-c2ccccc2)cc1)C1CC1	1.2	> 10	–
O=C(/C=C\N(O)Cc1ccccc1)c1ccc(F)cc1	–	2.8	ID50 [3]: 2.8 µM; ID50 (Crotalus adamanteus [4]): > 1000 µM; ID50 [8]: > 750 µM
C/C(=C/N(C)O)C(=O)c1ccc(OCc2ccccc2)cc1	8.9	–	–

Structure (SMILES)	IC50 [1] [µM]	IC50 [2] [µM]	other results
COc1ccccc1C(=O)/C=C\N(Cc1ccccc1)OC	> 25	–	–
O=C(/C=C\N(O)Cc1ccccc1)c1ccncc1	2	8.9	–
CC(=O)ON(C)/C=C\C(=O)c1ccc(Cl)cc1	> 25	–	–
O=C(/C=C\N(O)c1ccccc1)c1ccc2ccccc2c1	0.81	–	–
CN(O)/C=C\C(=O)Sc1ccc2ccccc2c1	0.24	> 10	–
O=C(/C=C\N(O)CCc1ccccc1)c1ccc(F)cc1	0.12	> 10	–
O=C(/C=C\N(O)Cc1ccc2ccccc2c1)c1ccc(F)cc1	0.4	7.7	–
CC(=O)ON(/C=C\C(=O)c1ccc(F)cc1)Cc1ccccc1	> 25	> 10	–
CN(O)/C=C\C(=O)c1ccc(Cl)cc1	0.55	> 10	–
O=C(/C=C\N(O)C1CCCCC1)c1ccc2ccccc2c1	2.6	> 10	–
CC(=O)ON(C)/C=C\C(=O)c1ccc(OCc2ccccc2)cc1	> 25	–	–
CN(O)/C=C\C(=O)c1ccc(OCc2ccccn2)cc1	10	–	–
CC(=O)ON(/C=C\C(=O)c1ccc([N+](=O)[O-])cc1)Cc1ccccc1	> 25	> 10	–
O=C(/C=C\N(O)Cc1ccc(OCc2ccccc2)cc1)C1CC1	2.6	–	–
CN(O)/C=C\C(=O)c1ccc2ccccc2c1	1.8	> 10	–
CN(O)/C=C\C(=O)c1cc(C(F)(F)F)cc(C(F)(F)F)c1	0.91	–	–
O=C(/C=C\N(O)Cc1ccccc1)c1ccc(-c2ccccc2)cc1	0.25	3.6	–
O=C(/C=C\NOCc1ccccc1)c1ccc(F)cc1	> 25	–	–
O=C(/C=C\N(O)Cc1ccccc1)c1ccc([N+](=O)[O-])cc1	2.5	1.7	–
CN(O)/C=C(\C(=O)c1ccccc1)c1ccccc1	> 25	–	–

Structure (SMILES)	IC50 [1] [µM]	IC50 [2] [µM]	other results
O=C(/C=C\N(O)Cc1ccc2ccccc2c1)C1CC1	1.5	9.9	–
CN(O)/C=C\C(=O)c1ccc(OCc2ccccc2)cc1 [listing 2 of 2 here]	1.1	> 10	–
O=C(/C=C\N(O)Cc1ccccc1)c1ccc2ccccc2c1	–	5.4	–
O=C(/C=C\NOCc1ccccc1)c1ccc(-c2ccccc2)cc1	> 25	–	–
CC(=O)N(/C=C\C(=O)C(C)(C)C)OCc1ccccc1	> 25	–	–
COc1ccc(C(=O)/C(=C\N(C)O)c2ccc(OC)cc2)cc1	> 25	–	–
O=C(/C=C\N(O)c1ccccc1)c1ccc(F)cc1	0.2	> 10	–
O=C(/C=C\N(O)Cc1ccc(-c2ccccc2)cc1)c1cccs1	> 25	–	–
CSc1ccc(C(=O)/C(=C\N(C)O)c2ccc(F)cc2)cc1	> 25	–	–
O=C(/C=C\N(O)Cc1ccc(-c2ccccc2)cc1)c1ccsc1	3	–	–
CC(=O)ON(/C=C\C(=O)C(C)(C)C)Cc1ccccc1	> 25	–	–
CC(c1cc2ccccc2s1)N(O)C(N)=O (stereo unspecified) [ZILEUTON]	–	–	ID50 (Crotalus adamanteus [11]): > 1000 µM; ID50 (Homo sapiens [12]): >30 µM; ID50 [8]: > 750 µM
CC(C)(C)C(=O)/C=C\N(O)Cc1ccccc1	5	> 10	–
CON(/C=C\C(=O)c1ccc(F)cc1)Cc1ccccc1	> 25	> 10	–
O=C(/C=C\N(O)C1CCCCC1)c1ccc(F)cc1	0.27	> 10	–
CCCCCCCCCCN(O)/C=C\C(=O)c1ccc(F)cc1	13	–	–
COc1ccccc1/C(O)=C/C=N/OCc1ccccc1	> 25	–	–
C/C(=C/C(=O)c1ccc(F)cc1)N(O)Cc1ccccc1	0.25	–	–
O=C(/C=C\N(O)Cc1ccccc1)c1ccc(Cl)c(Cl)c1	0.61	3.6	–
CN(O)/C=C\C(=O)c1ccc(F)cc1	5	5.5	–
